Measured values taken from ChEMBL document CHEMBL1138404, “Bisindole alkaloids of the topsentin and hamacanthin classes from a marine sponge Spongosorites sp” (J Nat Prod, 2007).
In brackets after ≈: the same amount, converted by molar mass.

Columns and labels:
Escherichia coli [1] = assay: Antibacterial activity against […] Escherichia coli TEM; assay type: functional
Summary of the method: (§1)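 Agar dilution MIC: Mueller Hinton agar plates containing 17 serial dilutions of sample (final 25 to 0.002 μg/mL), meropenem and imipenem as standards. Strains grown 18 h at 37 °C in Fleisch extract broth (10% horse serum for some strains), spotted onto plates by automatic inoculator; MIC read after 18 h incubation.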

Enterobacter cloacae [2] = assay: Antibacterial activity against […] Enterobacter cloacae 1321E; assay type: functional; summary of the method: as §1
Staphylococcus aureus [3] = assay: Antibacterial activity against methicillin-resistant Staphylococcus aureus 285; assay type: functional; summary of the method: as §1
[4] = Cytotoxicity against human XF498 cell line; assay type: cell-based; conditions: XF498 cells, read-out: ED50 (the source's name)
[5] = Cytotoxicity against human HCT15 cell line; assay type: cell-based; conditions: HCT-15 cells, read-out: ED50 (the source's name)
Streptococcus pyogenes [6] = assay: Antibacterial activity against methicillin-resistant Streptococcus pyogenes 77A; assay type: functional; summary of the method: as §1
Pseudomonas aeruginosa [7] = assay: Antibacterial activity against […] Pseudomonas aeruginosa 1771; assay type: functional; summary of the method: as §1
Escherichia coli [8] = assay: Antibacterial activity against […] Escherichia coli DC0; assay type: functional; summary of the method: as §1
Klebsiella oxytoca = assay: Antibacterial activity against […] Klebsiella oxytoca 1082E; assay type: functional; summary of the method: as §1
Escherichia coli [9] = assay: Antibacterial activity against […] Escherichia coli 078; assay type: functional; summary of the method: as §1
Staphylococcus aureus [10] = assay: Antibacterial activity against methicillin-resistant Staphylococcus aureus SG511; assay type: functional; summary of the method: as §1
Escherichia coli [11] = assay: Antibacterial activity against […] Escherichia coli DC2; assay type: functional; summary of the method: as §1
Pseudomonas aeruginosa [12] = assay: Antibacterial activity against […] Pseudomonas aeruginosa 1592E; assay type: functional; summary of the method: as §1
Pseudomonas aeruginosa [13] = assay: Antibacterial activity against […] Pseudomonas aeruginosa 1771M; assay type: functional; summary of the method: as §1
Enterobacter cloacae [14] = assay: Antibacterial activity against […] Enterobacter cloacae P99; assay type: functional; summary of the method: as §1
[15] = Cytotoxicity against human SK-MEL-2 cell line; assay type: cell-based; conditions: SK-MEL-2 cells, read-out: ED50 (the source's name)
Staphylococcus aureus [16] = assay: Antibacterial activity against methicillin-resistant Staphylococcus aureus 503; assay type: functional; summary of the method: as §1
Pseudomonas aeruginosa [17] = assay: Antibacterial activity against […] Pseudomonas aeruginosa 9027; assay type: functional; summary of the method: as §1
Enterococcus faecium = assay: Antibacterial activity against […] Streptococcus faecium MD8b; assay type: functional; summary of the method: as §1
Klebsiella aerogenes = assay: Antibacterial activity against […] Klebsiella aerogenes 1522E; assay type: functional; summary of the method: as §1
[18] = Cytotoxicity against human SK-OV-3 cell line; assay type: cell-based; conditions: SK-OV-3 cells, read-out: ED50 (the source's name)
Streptococcus pyogenes [19] = assay: Antibacterial activity against methicillin-resistant Streptococcus pyogenes 308A; assay type: functional; summary of the method: as §1
Escherichia coli [20] = assay: Antibacterial activity against […] Escherichia coli 1507E; assay type: functional; summary of the method: as §1
Salmonella typhimurium = assay: Antibacterial activity against […] Salmonella Typhimurium; assay type: functional, Salmonella enterica subsp. enterica serovar Typhimurium; conditions: Salmonella enterica; summary of the method: as §1
[21] = Cytotoxicity against human A549 cell line; assay type: cell-based; conditions: A549 cells, read-out: ED50 (the source's name)

| SMILES | MIC (Escherichia coli [1]) | MIC (Enterobacter cloacae [2]) | MIC (Staphylococcus aureus [3]) | CC50 [4] | CC50 [5] | MIC (Streptococcus pyogenes [6]) | MIC (Pseudomonas aeruginosa [7]) | MIC (Escherichia coli [8]) | MIC (Klebsiella oxytoca) | MIC (Escherichia coli [9]) | MIC (Staphylococcus aureus [10]) | MIC (Escherichia coli [11]) | MIC (Pseudomonas aeruginosa [12]) | MIC (Pseudomonas aeruginosa [13]) | MIC (Enterobacter cloacae [14]) | CC50 [15] | MIC (Staphylococcus aureus [16]) | MIC (Pseudomonas aeruginosa [17]) | CC50 [18] | CC50 [21] | further results |
| --- | --- | --- | --- | --- | --- | --- | --- | --- | --- | --- | --- | --- | --- | --- | --- | --- | --- | --- | --- | --- | --- |
| O=C1N[C@@H](c2c[nH]c3ccccc23)CN=C1c1c[nH]c2ccccc12 | > 25 µg/mL | > 25 µg/mL | > 25 µg/mL | 17.1 µg/mL (≈ 52.1 µM) | 4.1 µg/mL (≈ 12.5 µM) | 25 µg/mL (≈ 76.1 µM) | 25 µg/mL (≈ 76.1 µM) | > 25 µg/mL | > 25 µg/mL | > 25 µg/mL | > 25 µg/mL | > 25 µg/mL | 25 µg/mL (≈ 76.1 µM) | > 25 µg/mL | > 25 µg/mL | 5 µg/mL (≈ 15.2 µM) | > 25 µg/mL | > 25 µg/mL | 11.5 µg/mL (≈ 35 µM) | 8.3 µg/mL (≈ 25.3 µM) | MIC (Enterococcus faecium): > 25 µg/mL; MIC (Klebsiella aerogenes): > 25 µg/mL; MIC (Streptococcus pyogenes [19]): 25 µg/mL (≈ 76.1 µM); MIC (Escherichia coli [20]): > 25 µg/mL; MIC (Salmonella typhimurium): > 25 µg/mL |
| O=C1NC[C@@H](c2c[nH]c3ccccc23)N=C1c1c[nH]c2ccccc12 | > 25 µg/mL | > 25 µg/mL | > 25 µg/mL | 24.1 µg/mL (≈ 73.4 µM) | 4.79 µg/mL (≈ 14.6 µM) | > 25 µg/mL | 25 µg/mL (≈ 76.1 µM) | > 25 µg/mL | > 25 µg/mL | > 25 µg/mL | > 25 µg/mL | > 25 µg/mL | 25 µg/mL (≈ 76.1 µM) | > 25 µg/mL | > 25 µg/mL | 13.7 µg/mL (≈ 41.7 µM) | > 25 µg/mL | > 25 µg/mL | 12.6 µg/mL (≈ 38.4 µM) | 11.7 µg/mL (≈ 35.6 µM) | MIC (Enterococcus faecium): > 25 µg/mL; MIC (Klebsiella aerogenes): > 25 µg/mL; MIC (Streptococcus pyogenes [19]): > 25 µg/mL; MIC (Escherichia coli [20]): > 25 µg/mL; MIC (Salmonella typhimurium): > 25 µg/mL |
| O=C1NC[C@@H](c2c[nH]c3ccccc23)N[C@H]1c1c[nH]c2cc(Br)ccc12 | > 25 µg/mL | > 25 µg/mL | > 25 µg/mL | 9.74 µg/mL (≈ 23.8 µM) | > 10 µg/mL | > 25 µg/mL | > 25 µg/mL | > 25 µg/mL | > 25 µg/mL | > 25 µg/mL | > 25 µg/mL | > 25 µg/mL | > 25 µg/mL | > 25 µg/mL | > 25 µg/mL | > 10 µg/mL | > 25 µg/mL | > 25 µg/mL | 5.67 µg/mL (≈ 13.9 µM) | 9.67 µg/mL (≈ 23.6 µM) | MIC (Enterococcus faecium): > 25 µg/mL; MIC (Klebsiella aerogenes): > 25 µg/mL; MIC (Streptococcus pyogenes [19]): 25 µg/mL (≈ 61.1 µM); MIC (Escherichia coli [20]): > 25 µg/mL; MIC (Salmonella typhimurium): > 25 µg/mL |
| O=C1N[C@H](c2c[nH]c3ccccc23)CN[C@H]1c1c[nH]c2cc(Br)ccc12 | – | – | – | > 10 µg/mL | > 10 µg/mL | – | – | – | – | – | – | – | – | – | – | > 10 µg/mL | – | – | 4.92 µg/mL (≈ 12 µM) | > 10 µg/mL | – |
| O=C1NC[C@@H](c2c[nH]c3cc(Br)ccc23)N[C@H]1c1c[nH]c2ccccc12 | > 25 µg/mL | > 25 µg/mL | > 25 µg/mL | 6.8 µg/mL (≈ 16.6 µM) | 6.3 µg/mL (≈ 15.4 µM) | > 25 µg/mL | 25 µg/mL (≈ 61.1 µM) | > 25 µg/mL | > 25 µg/mL | > 25 µg/mL | > 25 µg/mL | > 25 µg/mL | 25 µg/mL (≈ 61.1 µM) | > 25 µg/mL | > 25 µg/mL | 7.1 µg/mL (≈ 17.3 µM) | > 25 µg/mL | > 25 µg/mL | 6 µg/mL (≈ 14.7 µM) | 4.2 µg/mL (≈ 10.3 µM) | MIC (Enterococcus faecium): > 25 µg/mL; MIC (Klebsiella aerogenes): > 25 µg/mL; MIC (Streptococcus pyogenes [19]): 25 µg/mL (≈ 61.1 µM); MIC (Escherichia coli [20]): > 25 µg/mL; MIC (Salmonella typhimurium): > 25 µg/mL |
| O=C1NC[C@@H](c2c[nH]c3ccccc23)N[C@H]1c1c[nH]c2ccccc12 | – | – | – | > 10 µg/mL | > 10 µg/mL | – | – | – | – | – | – | – | – | – | – | > 10 µg/mL | – | – | 9.64 µg/mL (≈ 29.2 µM) | > 10 µg/mL | – |
| O=C1N[C@H](c2c[nH]c3cc(Br)ccc23)CN[C@H]1c1c[nH]c2ccccc12 | > 25 µg/mL | > 25 µg/mL | > 25 µg/mL | 19.1 µg/mL (≈ 46.7 µM) | 6.3 µg/mL (≈ 15.4 µM) | > 25 µg/mL | 25 µg/mL (≈ 61.1 µM) | > 25 µg/mL | > 25 µg/mL | > 25 µg/mL | > 25 µg/mL | > 25 µg/mL | 25 µg/mL (≈ 61.1 µM) | > 25 µg/mL | > 25 µg/mL | 13.1 µg/mL (≈ 32 µM) | > 25 µg/mL | > 25 µg/mL | 12.1 µg/mL (≈ 29.6 µM) | 7.5 µg/mL (≈ 18.3 µM) | MIC (Enterococcus faecium): > 25 µg/mL; MIC (Klebsiella aerogenes): > 25 µg/mL; MIC (Streptococcus pyogenes [19]): > 25 µg/mL; MIC (Escherichia coli [20]): > 25 µg/mL; MIC (Salmonella typhimurium): > 25 µg/mL |
